# Experiments:
# [1] = Toxicity against human HepG2/C3A cells assessed as inhibition of cell proliferation at 50 uM after 6 days by SRB assay; format: cell-based; settings: 144 h
# Procedure, shortened: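 Cells were seeded at about 2,500 per well and exposed to drug for 6 days. They were fixed overnight at −10°C in methanol with 1% acetic acid, stained with 0.5% SRB in 1% acetic acid for 1 h at room temperature, and the dye eluted with 10 mM Tris pH 10. Result is dilution-adjusted absorbance at 540 nm, mean of three experiments.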
# [2] = Toxicity against human HepG2/C3A cells assessed as reduction in mitochondrial DNA copy numbers at 1 uM after 4 days relative to control; format: cell-based; design: scale not given: the % may be the effect or the level left; settings: 96 h
# Procedure, shortened: (§1)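 HepG2/C3A cells were grown in MEM with pyruvate and 10% FBS. Drug in PBS was replenished every 2 days for 4, 10 or 14 days. DNA was extracted and quantified by real-time SYBR Green PCR with 0.5 μM of each primer and 2 mM MgCl2. Output is the cytochrome b/pyruvate kinase gene copy ratio (mtDNA/nDNA), compared with time-matched control. Mean of three experiments.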
# [3] = Toxicity against human HepG2/C3A cells assessed as reduction in mitochondrial DNA copy numbers at 5 uM after 4 days relative to control; format: cell-based; design: scale not given: the % may be the effect or the level left; settings: 96 h; procedure, shortened: as §1
# [4] = Toxicity against human HepG2/C3A cells assessed as induction of cell death at 5 uM after 14 days; format: cell-based; settings: 336 h
# Procedure, shortened: (§2)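 LIVE/DEAD flow cytometry: harvested cells in PBS with 100 nM calcein AM and 8 μM ethidium homodimer 1, 30 min at 37°C in the dark, 488 nm excitation. After debris gating, dead cells are those high in ethidium homodimer and low in calcein, counted per 10,000 events. HepG2 were exposed 4, 10 or 14 days; H9c2 12 days. Compared with time-matched control.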
# H9c2 [5] = experiment: Toxicity in rat H9c2 cells assessed as effect on cell viability at 1 to 5 uM after 12 days; settings: h9c2, 288 h
# H9c2 [6] = experiment: Toxicity against rat H9c2 cells assessed as reduction in mitochondrial DNA copy numbers at 1 to 5 uM after 12 days relative to control; settings: h9c2, 288 h
# [7] = Toxicity against human HepG2/C3A cells assessed as reduction in mitochondrial DNA copy numbers at 1 uM after 14 days relative to control; format: cell-based; design: scale not given: the % may be the effect or the level left; settings: 336 h; procedure, shortened: as §1
# [8] = Toxicity against human HepG2/C3A cells assessed as reduction in mitochondrial DNA copy numbers at 5 uM after 14 days relative to control; format: cell-based; design: scale not given: the % may be the effect or the level left; settings: 336 h; procedure, shortened: as §1
# H9c2 [9] = experiment: Toxicity in rat H9c2 cells assessed as effect on cell viability at 5 uM after 6 days; settings: h9c2, 144 h
# [10] = Toxicity against human HepG2/C3A cells assessed as metabolic alterations at 10 to 50 uM after 4 to 14 days by SRB assay; format: cell-based
# H9c2 [11] = experiment: Toxicity against rat H9c2 cells assessed as inhibition of cell proliferation at 10 to 50 uM after 4 to 14 days by SRB assay; settings: h9c2, 50 µM
# H9c2 [12] = experiment: Toxicity against rat H9c2 cells assessed as metabolic alterations at 10 to 50 uM after 4 to 14 days by SRB assay; settings: h9c2, 50 µM
# [13] = Toxicity in human HepG2/C3A cells assessed as induction of cell death at 10 to 50 uM after 4 to 14 days; format: cell-based; procedure, shortened: as §2
# [14] = Toxicity against human HepG2/C3A cells assessed as inhibition of cell proliferation at 10 to 50 uM after 6 days by SRB assay
# H9c2 [15] = experiment: Toxicity against rat H9c2 cells assessed as reduction in mitochondrial DNA copy numbers at 10 uM after 12 days relative to control; design: scale not given: the % may be the effect or the level left; settings: h9c2, 288 h
# [16] = Toxicity against human HepG2/C3A cells assessed as reduction in mitochondrial DNA copy numbers at 10 uM after 4 to 14 days relative to control; format: cell-based; design: scale not given: the % may be the effect or the level left; procedure, shortened: as §1
# [17] = Toxicity against human HepG2/C3A cells assessed as reduction in mitochondrial DNA copy numbers at 50 uM after 4 to 14 days relative to control; format: cell-based; design: scale not given: the % may be the effect or the level left; procedure, shortened: as §1
# H9c2 [18] = experiment: Toxicity in rat […] cells assessed as induction of cell death at 10 to 50 uM after 4 to 14 days
# [19] = Toxicity in human HepG2/C3A cells assessed as cell viability at 0.5 ug/ml after 14 days; format: cell-based
# Procedure, shortened: (§3)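 HepG2/C3A cells were cultured with 0.5 µg/ml EtBr for 10 or 14 days. Harvested cells were stained with 100 nM calcein AM and 8 µM ethidium homodimer 1 for 30 min at 37°C in the dark, then analysed by flow cytometry at 488-nm excitation. Dead cells (high ethidium homodimer, low calcein) were counted per 10,000 events after debris gating.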
# [20] = Toxicity against human HepG2/C3A cells assessed as reduction in mitochondrial DNA copy numbers at 0.5 ug/ml after 4 days relative to control; format: cell-based; design: scale not given: the % may be the effect or the level left; settings: 96 h
# Procedure, shortened: (§4)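 DNA was extracted after 0.5 µg/ml EtBr exposure: H9c2 at 12 days (pre-kept 7 days in 1% FBS plus 10 nM retinoic acid), HepG2/C3A at 4, 10 and 14 days. SYBR real-time PCR used 0.5 µM primers and 2 mM MgCl2. Copy numbers came from purified-product standards, reported as cytochrome b/pyruvate kinase ratio versus control.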
# [21] = Toxicity against human […] cells assessed as reduction in mitochondrial DNA copy numbers at 0.5 ug/ml after 6 days relative to control; format: cell-based; design: scale not given: the % may be the effect or the level left; settings: hepg2/c3a, 144 h
# [22] = Toxicity in human HepG2/C3A cells assessed as cell viability at 0.5 ug/ml after 10 days; format: cell-based; procedure, shortened: as §3
# [23] = Toxicity against human HepG2/C3A cells assessed as inhibition of cell proliferation at 0.5 ug/ml after 6 days by SRB assay; format: cell-based; settings: 144 h
# Procedure, shortened: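 Cells were seeded at about 2,500/well in 12-well plates and cultured with 0.5 µg/ml EtBr for 6 days. They were fixed overnight in methanol with 1% acetic acid at −10°C and stained 1 h with 0.5% SRB. Bound dye was eluted with 10 mM Tris pH 10 and absorbance read at 540 nm. Three experiments were run.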
# [24] = Toxicity against human HepG2/C3A cells assessed as elevation of lactate levels at 0.5 ug/ml after 6 days by NAD+ reduction assay; format: cell-based; settings: 144 h
# Procedure, shortened: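 Cells were exposed to 0.5 µg/ml EtBr for 6 days in 12-well plates seeded at about 2,500 cells/well, with drug in PBS replenished at medium changes. Medium was deproteinised with TCA. Lactate was measured as NADH at 340 nm after 30 min at room temperature in glycine-hydrazine buffer pH 9.2 with NAD+ and lactate dehydrogenase. Results are nmol/well normalised to SRB absorbance, from three experiments.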
# [25] = Toxicity against human HepG2/C3A cells assessed as reduction in mitochondrial DNA copy numbers at 0.5 ug/ml after 10 days relative to control; format: cell-based; design: scale not given: the % may be the effect or the level left; settings: 240 h; procedure, shortened: as §4
# [26] = Toxicity against human HepG2/C3A cells assessed as reduction in mitochondrial DNA copy numbers at 0.5 ug/ml after 14 days relative to control; format: cell-based; design: scale not given: the % may be the effect or the level left; settings: 336 h; procedure, shortened: as §4
# [27] = Toxicity against human HepG2/C3A cells assessed as increase in mitochondrial superoxide production at 0.5 ug/ml after 4 to 14 days by flow cytometry; format: cell-based
# Procedure, shortened: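 HepG2/C3A cells were cultured in MEM with 10% FBS with 0.5 µg/ml EtBr for 4, 10 and 14 days, with medium changed every 2 days. Attached cells were loaded with 5 µM MitoSOX Red in HBSS with Ca/Mg for 10 min at 37°C in the dark, then trypsinised. Flow cytometry used 488-nm excitation and 530/30 emission; the value is the geometric mean fluorescence of 10,000 cells.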
# H9c2 [28] = experiment: Toxicity against rat H9c2 cells assessed as increase in mitochondrial superoxide production at 50 uM by flow cytometry; settings: h9c2, 50 µM
# [29] = Toxicity against human HepG2/C3A cells assessed as elevation of lactate levels at 10 uM after 6 days by NAD+ reduction assay; format: cell-based; settings: 144 h
# Procedure, shortened: (§5)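 Cells were seeded at about 2,500 per well and exposed 6 days; H9c2 were retinoic-acid-conditioned in 1% FBS. Medium was deproteinized with ice-cold 10% TCA. Lactate was read by LDH-catalyzed NAD+ reduction in 0.2 M glycine-hydrazine pH 9.2 with 0.6 mg/ml NAD+ and 17 U/ml LDH, 30 min at room temperature, absorbance 340 nm. Result is nmol/well normalized to SRB absorbance.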
# H9c2 [30] = experiment: Toxicity against rat H9c2 cells assessed as elevation of lactate levels at 50 uM after 6 days by NAD+ reduction assay; settings: h9c2, 144 h
# [31] = Toxicity in human HepG2/C3A cells assessed as induction of cell death at 10 uM after 4 days; format: cell-based; settings: 96 h; procedure, shortened: as §2
# [32] = Toxicity against human HepG2/C3A cells assessed as effect on mitochondrial DNA copy numbers at 50 uM after 10 days; format: cell-based; settings: 240 h; procedure, shortened: as §1
# [33] = Toxicity against human HepG2/C3A cells assessed as increase in mitochondrial superoxide production at 50 uM by flow cytometry; format: cell-based
# Procedure, shortened: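 Flask-grown cells were loaded with 5 μM MitoSOX Red in HBSS with Ca/Mg for 10 min at 37°C in the dark, trypsinized, and analyzed by flow cytometry (488 nm excitation, 530/30 emission). Result is the geometric mean fluorescence of 10,000 cells. HepG2 were sampled on days 4, 10 and 14; H9c2 on day 12. Compared with time-matched control.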
# [34] = Toxicity against human HepG2/C3A cells assessed as effect on mitochondrial DNA copy numbers at 50 uM after 4 days; format: cell-based; settings: 96 h; procedure, shortened: as §1
# [35] = Toxicity in human HepG2/C3A cells assessed as induction of cell death at 50 uM after 10 days; format: cell-based; settings: 240 h; procedure, shortened: as §2
# H9c2 [36] = experiment: Toxicity against rat H9c2 cells assessed as effect on mitochondrial DNA copy numbers after 12 days; settings: h9c2, 288 h
# [37] = Toxicity in human HepG2/C3A cells assessed as induction of cell death at 50 uM after 4 days; format: cell-based; settings: 96 h; procedure, shortened: as §2
# H9c2 [38] = experiment: Toxicity in rat H9c2 cells assessed as induction of cell death at 50 uM after 12 days; settings: h9c2, 288 h
# [39] = Toxicity in human HepG2/C3A cells assessed as induction of cell death at 50 uM after 14 days; format: cell-based; settings: 336 h; procedure, shortened: as §2
# [40] = Toxicity against human HepG2/C3A cells assessed as elevation of lactate levels at 50 uM after 6 days by NAD+ reduction assay; format: cell-based; settings: 144 h; procedure, shortened: as §5
# H9c2 [41] = experiment: Toxicity against rat H9c2 cells assessed as elevation of lactate levels at 10 uM after 6 days by NAD+ reduction assay; settings: h9c2, 144 h
structure (smiles),measurement,setting,value
Nc1ccn([C@H]2CC[C@@H](CO)O2)c(=O)n1 [ZALCITABINE],Activity,[1],Non-toxic
same,Activity,[2],15%
same,Activity,[3],11%
same,Activity,[4],Toxic
same,Activity,H9c2 [5],Non-toxic
same,Activity,H9c2 [6],Non-toxic
same,Activity,[7],1%
same,Activity,[8],1%
same,Activity,H9c2 [9],Non-toxic
O=c1[nH]cnc2c1ncn2[C@H]1CC[C@@H](CO)O1 [DIDANOSINE],Activity,[10],Non-toxic
same,Activity,H9c2 [11],Non-toxic
same,Activity,H9c2 [12],Non-toxic
same,Activity,[13],Non-toxic
same,Activity,[14],Non-toxic
same,Activity,H9c2 [15],60%
same,Activity,[16],80%
same,Activity,[17],50%
same,Activity,H9c2 [18],Non-toxic
CC[n+]1c(-c2ccccc2)c2cc(N)ccc2c2ccc(N)cc21.[Br-] [HOMIDIUM BROMIDE],"viability at 336 h, 0.5 ug/ml",[19],> 80%
same,Activity,[20],16%
same,Activity,[21],16%
same,"viability at 240 h, 0.5 ug/ml",[22],> 80%
same,Activity,[23],Toxic
same,Activity,[24],Toxic
same,Activity,[25],10%
same,Activity,[26],4%
same,Activity,[27],Toxic
Cc1cn([C@H]2C[C@H](N=[N+]=[N-])[C@@H](CO)O2)c(=O)[nH]c1=O [ZIDOVUDINE],Activity,H9c2 [28],Non-toxic
same,Activity,[1],Toxic
same,Activity,[29],Toxic
same,Activity,H9c2 [30],Toxic
same,Activity,[31],Toxic
same,Activity,[32],Toxic
same,Activity,[33],Toxic
same,Activity,[34],Toxic
same,Activity,[35],Toxic
same,Activity,H9c2 [36],Non-toxic
same,Activity,[37],Toxic
same,Activity,H9c2 [38],Non-toxic
same,Activity,[39],Toxic
same,Activity,[40],Toxic
same,Activity,H9c2 [41],Toxic

# Source: ChEMBL document CHEMBL1150803, “Absence of a universal mechanism of mitochondrial toxicity by nucleoside analogs” (Antimicrob Agents Chemother, 2007)
